# Results gathered from unrelated publications.
# Organism: Plasmodium falciparum
# Effect on: parasite growth
# Technique: SYBR Green
SMILES,test system,setting,measurement,result
COC(CNC1=CC2=NCCc3c[nH]c(c32)C1=O)c1c[nH]c2ccccc12 (stereo not shown),W2,blood stage,IC50,1.12 µM
O=C(/C=C/c1cn(Cc2cn(-c3ccnc4cc(Cl)ccc34)nn2)c2ccccc12)c1ccccc1[N+](=O)[O-],3D7,"5 µM, blood stage",inhibition,-5.03%
Cc1cc(Nc2ccc(S(F)(F)(F)(F)F)cc2)n2nc(C(C)(F)F)nc2n1,,72 h,EC50,0.0057 µM
O=C(/C=C/c1cn(Cc2cn(-c3ccnc4cc(Cl)ccc34)nn2)c2ccccc12)c1ccccc1Cl,3D7,"5 µM, blood stage",inhibition,42.4%
NC1=CC2=NCCc3c[nH]c(c32)C1=O,DD2,blood stage,IC50,0.478 µM
COc1ccccc1C(=O)/C=C/c1cn(Cc2cn(-c3ccnc4cc(Cl)ccc34)nn2)c2ccccc12,3D7,"5 µM, blood stage",inhibition,56.8%
COC1=CC2=[N+](C)CCc3c[nH]c(c32)C1=O,W2,blood stage,IC50,1.52 µM
O=C(/C=C/c1cn(Cc2cn(-c3ccnc4cc(Cl)ccc34)nn2)c2ccccc12)c1ccccc1Br,3D7,"10 µM, blood stage",inhibition,47.4%
CCOCC(=O)N1CCC[C@H](C(=O)NCc2nc(-c3ccccc3)cs2)C1,DD2,"72 h, blood stage",EC50,0.024 µM
O=C1c2[nH]cc3c2C(=NCC3)c2c(-c3ccc(O)cc3)c[nH]c21,DD2,blood stage,IC50,4.77 µM
CCOCC(=O)N1CCC[C@H](C(=O)NCc2nc(-c3ccc(C)nc3)cs2)C1,DD2,"72 h, blood stage",EC50,0.005 µM
O=C(/C=C/c1cn(Cc2cn(-c3ccnc4cc(Cl)ccc34)nn2)c2ccccc12)c1ccc(Br)cc1,3D7,"5 µM, blood stage",inhibition,12.9%
CCOC(=O)C1=C(C)NC2=C(C(=O)CC(c3ccc(Cl)c(OC)c3)C2)C1c1ccccc1Cl (stereo not shown),3D7,blood stage,EC50,~0.02 µM
Cn1cc2c3c1C(=O)C(NCCc1ccc(O)cc1)=CC3=NCC2,DD2,blood stage,IC50,2.38 µM
COCC(=O)N1CCCC(C(=O)NCc2nc(-c3ccccc3)cs2)C1 (racemic),DD2,"72 h, blood stage",EC50,0.14 to 0.19 µM
O=C1C(NCCc2c[nH]c3ccccc23)=CC2=NCCc3c[nH]c1c32,DD2,blood stage,IC50,0.598 µM
O=C(/C=C/c1cn(Cc2cn(-c3ccnc4cc(Cl)ccc34)nn2)c2ccccc12)c1ccccc1,3D7,"5 µM, blood stage",inhibition,-3.08%
COCC(=O)N1CCC[C@H](C(=O)NCc2nc(-c3ccc(C)cc3)cs2)C1,DD2,"72 h, blood stage",EC50,0.015 µM
CCN(CC)CCCC(C)Nc1ccnc2cc(Cl)ccc12 (stereo not shown),3D7,"96 h, blood stage",IC50,0.0048 µM
